Reference: ChEMBL document CHEMBL1126066, “Biological activities and quantitative structure-activity relationships of spiro[imidazolidine-4,4'(1'H)-quinazoline]-2,2',5(3'H)-triones as aldose reductase inhibitors” (J Med Chem, 1992)
Where “and” joins values, the source holds several entries; their conditions need not be identical. Equal entries are not always repeated.

Tests used:
Rattus norvegicus [1] = assay: In vivo inhibition of polyol accumulation in the sciatic nerve of galactosemic rats, activity is measured as polyol contents; type: functional, organism-based
Procedure, shortened: (§1)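 Male Wistar rats (SIC, 4 weeks old), three per group, had free access to water and a 20% galactose diet containing the compound for 6 days. Galactose-only and standard-diet groups served as controls. Rats were bled under ether anesthesia on day 7. Sciatic nerve polyol was measured by a modified Dvornik assay. % inhibition = (galactose control − treated)/(galactose control − normal) × 100. Student's t-test was used.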

Rattus norvegicus [2] = assay: In vivo inhibition of polyol accumulation in the sciatic nerve of galactosemic rats, activity is expressed as percent inhibition of poloyl accumulation.; type: functional; parameters: concentration or dose not given beside the values; procedure, shortened: as §1
Rattus norvegicus [3] = assay: Compound was evaluated in vivo for percent inhibition of polyol accumulation at a dose of 15 mg/kg per day; type: functional
Procedure, shortened: (§2)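 Galactosemic male Wistar rats (4 weeks old, n = 3) received the compound in a 20% galactose diet for 6 days and were killed on day 7. Sciatic nerve or lens polyol was measured by a modified Dvornik assay. Mean % inhibition = (galactose control − treated)/(galactose control − normal control) × 100.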

Rattus norvegicus [4] = assay: Compound was evaluated in vivo for […] at a dose of 90 mg/kg per day.; type: functional, organism-based
Rattus norvegicus [5] = assay: Compound was evaluated in vivo for […] at a dose of 15 mg/kg per day.; type: functional, organism-based; settings: Sciatic nerve; procedure, shortened: as §1
Rattus norvegicus [6] = assay: Compound was evaluated in vivo for 50% inhibition of enzymatic activity of partially purified AR from male rabbit sciatic nerve at a dose of 90 mg/kg per day.; type: functional, organism-based; procedure, shortened: as §1
Rattus norvegicus [7] = assay: Compound was evaluated in vivo for percent inhibition of polyol accumulation at a dose of 3 mg/kg per day.; type: functional; procedure, shortened: as §2
Rattus norvegicus [8] = assay: Compound was evaluated in vivo for inhibition of polyol accumulation in rat at a dose of 15 mg/kg per day.
Rattus norvegicus [9] = assay: Compound was evaluated in vivo for polyol content in lens of galactosemic rats at a dose of 3 mg/kg per day.
Rattus norvegicus [10] = assay: Compound was evaluated in vivo for 50% inhibition of polyol accumulation in rat sciatic nerve at a dose of 3 mg/kg per day.

| Compound | polyol content (Rattus norvegicus [1]) | Inhibition (Rattus norvegicus [2]) | further results |
| --- | --- | --- | --- |
| CN1C(=O)Nc2c(Cl)cc(Cl)cc2C12NC(=O)NC2=O (stereo not drawn) | 5.8 µmol/g | 63.1% |  |
| CN1C(=O)Nc2c([N+](=O)[O-])cc(Cl)cc2C12NC(=O)NC2=O (stereo not drawn) | 8 µmol/g | 29.2% |  |
| O=C1NC(=O)[C@@]2(CCOc3ccc(F)cc32)N1 [SORBINIL] |  |  | inhibition in vivo at 15 mg/kg/day (Rattus norvegicus [3]): 90.2% |
| CN1C(=O)Nc2ccc(Cl)cc2[C@@]12NC(=O)NC2=O | 3.4 µmol/g | 100% | polyol content (Rattus norvegicus [4]): 42.4 µmol/g; polyol content (Rattus norvegicus [5]): 4.8 µmol/g; polyol content (Rattus norvegicus [6]): 2.8 µmol/g; Inhibition (Rattus norvegicus [7]): 23.4% and 0%; polyol content (Rattus norvegicus [8]): 59.2 µmol/g; polyol content (Rattus norvegicus [9]): 58.9 µmol/g; polyol content (Rattus norvegicus [10]): 7.5 µmol/g |
| NN1C(=O)Nc2ccccc2C12NC(=O)NC2=O (stereo not drawn) | 11.3 µmol/g | 12.2% |  |
| CCOC(=O)c1ccc2c(c1)C1(NC(=O)NC1=O)N(C)C(=O)N2 (stereo not drawn) | 11.1 µmol/g | 22.2% |  |
| CN1C(=O)Nc2c(cc(F)c(F)c2F)C12NC(=O)NC2=O (stereo not drawn) | 9.5 µmol/g | 29.9% |  |
| CN1C(=O)Nc2ccc(Br)cc2C12NC(=O)NC2=O (stereo not drawn) | 5.6 µmol/g | 74.7% |  |
| CN1C(=O)Nc2ccc(Cl)cc2C12NC(=O)NC2=O (stereo not drawn) | 6.7 µmol/g | 68% |  |
| Cc1cc2c(cc1Cl)C1(NC(=O)NC1=O)N(C)C(=O)N2 (stereo not drawn) | 6.8 µmol/g | 58% |  |
| Cc1cccc2c1C1(NC(=O)NC1=O)N(C)C(=O)N2 (stereo not drawn) | 9.2 µmol/g | 27.5% |  |
| CN1C(=O)Nc2cc(Cl)ccc2C12NC(=O)NC2=O (stereo not drawn) | 11.4 µmol/g | 22.3% |  |
| CCN1C(=O)Nc2ccccc2C12NC(=O)NC2=O (stereo not drawn) | 9.6 µmol/g | 19.5% |  |
| CN1C(=O)Nc2ccc([N+](=O)[O-])c(Cl)c2C12NC(=O)NC2=O (stereo not drawn) | 11.5 µmol/g | 0% |  |
| CN1C(=O)Nc2ccc(OC(=O)c3ccccc3)cc2C12NC(=O)NC2=O (stereo not drawn) | 10.5 µmol/g | 12.3% |  |
| CN1C(=O)Nc2c([N+](=O)[O-])cc([N+](=O)[O-])cc2C12NC(=O)NC2=O (stereo not drawn) | 10.1 µmol/g | 14.1% |  |
| CN1C(=O)Nc2ccc([N+](=O)[O-])cc2C12NC(=O)NC2=O (stereo not drawn) | 12.1 µmol/g | 15.5% |  |
| COc1c(Cl)cc2c(c1Cl)NC(=O)N(C)C21NC(=O)NC1=O (stereo not drawn) | 8.4 µmol/g | 37.5% |  |
| CN1C(=O)N(C)C2(NC(=O)NC2=O)c2ccccc21 (stereo not drawn) | 9.2 µmol/g | 28.4% |  |
| CN1C(=O)Nc2cccc(Cl)c2C12NC(=O)NC2=O (stereo not drawn) | 11.9 µmol/g | 17.5% |  |
| COc1cc2c(cc1Cl)C1(NC(=O)NC1=O)N(C)C(=O)N2 (stereo not drawn) | 8.3 µmol/g | 24.6% |  |
